# How the values were obtained:
# [1] = target: T1, Muscarinic acetylcholine receptor (Rattus norvegicus) (UniProt P08482+P08483+P08485+P08911+P10980)
# [2] = pKa value was determined; type: physicochemical
# Procedure, shortened: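 Determined by autotitration with a pH meter and autoburette; mean of two or more independent measurements.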
# [3] = target: T1, Muscarinic acetylcholine receptor (Rattus norvegicus); remark: listed apart in the source
# [4] = target: T1, Muscarinic acetylcholine receptor (Rattus norvegicus); experiment: Apparent binding affinity against rat cortical Muscarinic acetylcholine receptor by the displacement of [3H]N-methylscopolamine; type: protein assay
# Procedure, shortened: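 Membranes from cortex of male Sprague-Dawley rats (250–300 g), resuspended in 20 mM HEPES Krebs' buffer pH 7.4. Displacement of 0.1 nM [3H]-N-methylscopolamine; 60 min incubation at 30 °C, ended by filtration. Apparent affinity constant corrected for radioligand occupancy, given in micromolar; geometric mean of at least three independent experiments on separate occasions.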
# [5] = Ratio of apparent binding affinities of NMS and Oxo-M
# [6] = target: T1, Muscarinic acetylcholine receptor (Rattus norvegicus); experiment: Apparent binding affinity against rat cortical Muscarinic acetylcholine receptor by the displacement of [3H]oxotremorine-M; type: protein assay
# Procedure, shortened: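 Rat brain membranes from male Sprague-Dawley rats (250–300 g), resuspended in 20 mM HEPES buffer pH 7.4. Displacement curves use 3.0 nM [3H]oxotremorine-M; incubation 40 min at 30 °C, stopped by filtration through polyethyleneimine-presoaked filters.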
Structure (SMILES),K app [1],pKa [2],K app [3],K app [4],Ratio [5],K app [6]
Cc1noc(C2=CC(C)CN(C)C2)n1 (stereo not given),15 µM,7.34,0.87 µM,–,–,–
FCCc1noc(C2=CCCNC2)n1,5.7 µM,8.29,0.021 µM,–,–,–
Cc1noc(C2=CCC(C)NC2)n1 (stereo not given),–,8.2,–,16 µM,130,0.12 µM
CCc1noc(C2=CCCNC2)n1,4.3 µM,–,0.0074 µM,–,–,–
OCc1noc(C2=CCCNC2)n1,34 µM,–,0.11 µM,–,–,–
CN(C)c1noc(C2=CCCNC2)n1,3.5 µM,8.58,0.082 µM,–,–,–
C=Cc1noc(C2=CCCNC2)n1,2.5 µM,8.23,0.035 µM,–,–,–
OCCc1noc(C2=CCCNC2)n1,13 µM,–,0.23 µM,–,–,–
Cc1noc(C2=CC(C)CNC2)n1 (stereo not given),2.7 µM,8.17,0.037 µM,–,–,–
Cc1noc(C2=CCCNC2)n1,2.3 µM,8.24,0.0031 µM,–,–,–
COC(=O)C1=CCCNC1,23 µM,–,0.012 µM,–,–,–
Cc1noc(C2=CCCN(C)C2)n1,–,7.16,–,–,–,–
Cc1noc(C2=CCC(C)N(C)C2)n1 (stereo not given),2.4 µM,7.35,0.061 µM,–,–,–
CCC1C=C(c2nc(C)no2)CNC1 (stereo not given),25 µM,–,0.97 µM,–,–,–
CN1CCC=C(c2nc(N(C)C)no2)C1,2.5 µM,7.24,0.12 µM,–,–,–
Nc1noc(C2=CCCNC2)n1,–,8.25,–,–,–,–

# From ChEMBL document CHEMBL1125623, “Tetrahydropyridyloxadiazoles: semirigid muscarinic ligands” (J Med Chem, 1991)
